Drawing on ChEMBL document CHEMBL3792306, “Antichagasic and trichomonacidal activity of 1-substituted 2-benzyl-5-nitroindazolin-3-ones and 3-alkoxy-2-benzyl-5-nitro-2H-indazoles” (Eur J Med Chem, 2016), this text covers IC50, CC50 and selectivity ratio for 20 compounds.

For one data set, the system named is Trichomonas vaginalis. As to the kind of experiment: Trichomonacidal activity against metronidazole-sensitive Trichomonas vaginalis JH31A#4 trophozoites after 24 hrs by resazurin dye based fluorescence assay. It is filed as functional, organism-based. To be noted: JH31A#4, 24 h. Put shortly:
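Trophozoites in TYM with 10% FBS, 37 °C, 5% CO₂, seeded at 10⁵/mL in glass tubes. After 5 h, compounds added at 9.37–300 µM final (DMSO <0.2%). Viability read by resazurin fluorimetry after 24 h at 37 °C. Metronidazole 25 µM as reference. At least two runs in triplicate; IC50 with 95% limits by probit.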

In the next data set the test system is Trypanosoma cruzi. Put plainly: Antichagasic activity against Trypanosoma cruzi CL-B5 epimastigotes […] assessed as growth inhibition after 72 hrs by beta galactosidase reporter gene assay. In kind it is functional, organism-based. In short, it runs like this:
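Then CPRG (200 µM final, pH 7.4) in Triton X-100 added for 3 h at 37 °C, A595 read. Triplicates, three independent runs; IC50 from dose–response of %growth inhibition, mean ± SD.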
In general terms: A reporter such as luciferase makes a cellular process visible.

The nature of data set [1]: Cytotoxicity against mouse L929 cells after 48 hrs by resazurin assay. In kind it is cell-based. To be noted: read-out: LC50. In short, it runs like this: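 L929 fibroblasts, 15×10^3 cells/well in MEM, attached 3 h. Exposed to compounds for 48 h at 37 °C, 5% CO2. Resazurin (2 mM solution in PBS) added for 3 h; fluorescence read at 535/590 nm to give % cytotoxicity. Triplicate wells, three independent runs. LC50 taken from concentration vs %C curves, mean ± SD.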
(In general: Resazurin is reduced to fluorescent resorufin, in cell work by metabolically active cells.)

Data set [2] can be described thus: Selectivity index, ratio of LC50 for mouse L929 cells to IC50 for Trypanosoma cruzi CL-B5 lacZ epimastigotes […]. To be noted: read-out: Ratio LC50/IC50. It is filed as toxicity, cell-based. Put shortly:
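SI = LC50 (L929, 48 h resazurin) / epimastigote IC50. […] CPRG (200 µM final, 0.9% Triton X-100, pH 7.4) added for 3 h at 37 °C, A595 read. Triplicates, n = 3; IC50 from %EGI curves.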

The compound `COc1c2cc([N+](=O)[O-])ccc2nn1C` returned an IC50 in the data set with Trichomonas vaginalis of 18.5 µM.

Turning to `CC(=O)n1c2ccc([N+](=O)[O-])cc2c(=O)n1Cc1ccccc1`, the half-inhibitory concentration (IC50) in the data set with Trypanosoma cruzi was > 256 µM; in the data set on Trichomonas vaginalis, 213 µM. Moreover, the CC50 at 48 h in data set [1] is > 256 µM.

`O=C(O)CCn1c2ccc([N+](=O)[O-])cc2c(=O)n1Cc1ccccc1`: in the data set on Trypanosoma cruzi, the IC50 was > 256 µM. Further, the CC50 at 48 h in data set [1] is > 256 µM.

For the compound `Cc1ccc(S(=O)(=O)n2c3ccc([N+](=O)[O-])cc3c(=O)n2Cc2ccccc2)cc1`, the IC50 with Trypanosoma cruzi is 28.8 µM; in the data set with Trichomonas vaginalis, 151 µM. The CC50 at 48 h in data set [1] is > 256 µM. Besides, in data set [2], the selectivity ratio is > 8.9.

With `CCOC(=O)n1c2ccc([N+](=O)[O-])cc2c(=O)n1Cc1ccccc1`, the figures for the IC50 with Trypanosoma cruzi and in the data set with Trichomonas vaginalis were 49 µM and 419 µM, respectively. Also, in data set [1], the CC50 at 48 h came out at 122 µM. Moreover, in data set [2], the selectivity ratio worked out at 2.49.

Consider `O=[N+]([O-])c1ccc2nn(Cc3ccccc3)c(OCCOc3c4cc([N+](=O)[O-])ccc4nn3Cc3ccccc3)c2c1`, for which the half-maximal inhibitory concentration (IC50) in the data set on Trypanosoma cruzi was > 256 µM. Further, the CC50 at 48 h in data set [1] was > 256 µM.

In the case of `O=c1c2cc([N+](=O)[O-])ccc2n(CCCBr)n1Cc1ccccc1`, the half-inhibitory concentration (IC50) worked out at 2.9 µM in the data set on Trypanosoma cruzi and 80.2 µM in the data set on Trichomonas vaginalis. Moreover, the CC50 at 48 h in data set [1] stood at 25.2 µM. In data set [2], the selectivity ratio was 8.69.

For the compound `O=C(OCc1ccccc1)n1c2ccc([N+](=O)[O-])cc2c(=O)n1Cc1ccccc1`, the concentration for half-maximal inhibition (IC50) in the data set on Trypanosoma cruzi came to 43.6 µM; in the data set on Trichomonas vaginalis it was 589 µM. The CC50 at 48 h in data set [1] came to 86.1 µM. The selectivity ratio in data set [2] worked out at 1.97.

As for `NC(=O)CN1c2ccc([N+](=O)[O-])cc2C(=O)N(Cc2ccccc2)C1C(N)=O` (stereo not given), in the data set with Trypanosoma cruzi, the IC50 is > 256 µM. For the same compound, the CC50 at 48 h in data set [1] was > 256 µM.

`COCCOc1c2cc([N+](=O)[O-])ccc2nn1Cc1ccccc1`: the results for the IC50 in the data set with Trypanosoma cruzi and in the data set with Trichomonas vaginalis were > 256 µM and 107 µM, respectively. The CC50 at 48 h in data set [1] is > 256 µM.

Take `COC(=O)C1Nc2ccc([N+](=O)[O-])cc2C(=O)N1Cc1ccccc1` (stereo not given): the IC50 in the data set with Trypanosoma cruzi turned out to be 216 µM. The CC50 at 48 h in data set [1] was > 256 µM. The selectivity ratio in data set [2] is > 1.18.

In the case of `NC(=O)C1Nc2ccc([N+](=O)[O-])cc2C(=O)N1Cc1ccccc1` (stereo not given), in the data set on Trypanosoma cruzi, the IC50 is > 256 µM. Further, the CC50 at 48 h in data set [1] is > 256 µM.

Regarding `O=C(c1ccccc1)n1c2ccc([N+](=O)[O-])cc2c(=O)n1Cc1ccccc1`, the concentration for half-maximal inhibition (IC50) was > 256 µM in the data set with Trypanosoma cruzi and 197 µM with Trichomonas vaginalis. Besides, the CC50 at 48 h in data set [1] was 146 µM. Moreover, the selectivity ratio in data set [2] was < 0.57.

With `O=c1c2cc([N+](=O)[O-])ccc2n(CCOc2c3cc([N+](=O)[O-])ccc3nn2Cc2ccccc2)n1Cc1ccccc1`, the IC50 in the data set on Trypanosoma cruzi is > 256 µM. Also, the CC50 at 48 h in data set [1] was > 256 µM.

Regarding `CCOC(=O)CCCn1c2ccc([N+](=O)[O-])cc2c(=O)n1Cc1ccccc1`, the half-inhibitory concentration (IC50) was 11.1 µM in the data set with Trypanosoma cruzi and 192 µM with Trichomonas vaginalis. Moreover, in data set [1], the CC50 at 48 h is 78.1 µM. In addition, the selectivity ratio in data set [2] was 7.01.

Consider `COC(=O)COc1c2cc([N+](=O)[O-])ccc2nn1Cc1ccccc1`, for which the half-maximal inhibitory concentration (IC50) in the data set with Trypanosoma cruzi came out at 145 µM. Besides, the CC50 at 48 h in data set [1] was > 256 µM. Moreover, the selectivity ratio in data set [2] is > 1.77.

Consider `O=C(O)CCCn1c2ccc([N+](=O)[O-])cc2c(=O)n1Cc1ccccc1`, for which the 50% inhibitory concentration (IC50) in the data set with Trypanosoma cruzi is > 256 µM. The CC50 at 48 h in data set [1] was > 256 µM.

Turning to `COC(=O)Cn1c2ccc([N+](=O)[O-])cc2c(=O)n1Cc1ccccc1`, the IC50 in the data set on Trypanosoma cruzi came out at 26.2 µM; in the data set with Trichomonas vaginalis, 535 µM. The CC50 at 48 h in data set [1] came out at 129 µM. Also, in data set [2], the selectivity ratio turned out to be 4.92.

With `NC(=O)CCCn1c2ccc([N+](=O)[O-])cc2c(=O)n1Cc1ccccc1`, the 50% inhibitory concentration (IC50) in the data set with Trypanosoma cruzi was determined as 31 µM; in the data set with Trichomonas vaginalis, 104 µM. For the same compound, in data set [1], the CC50 at 48 h is > 256 µM. Also, the selectivity ratio in data set [2] was > 8.26.

Consider `O=[N+]([O-])c1ccc2nn(Cc3ccccc3)c(OCCBr)c2c1`, for which the IC50 is > 256 µM in the data set with Trypanosoma cruzi and 64.8 µM in the data set on Trichomonas vaginalis. Further, the CC50 at 48 h in data set [1] is > 256 µM.

The IC50 is the concentration that inhibits the measured activity by half.
